# High-throughput results as filed in PubChem BioAssay.
# CSN deneddyl inh: blocks human CSN-mediated cullin deneddylation; Purified CSN, SCF-Nedd8-OG deneddylation, fluorescence polarization; inhibition, % at 12.5 µM; 0.38% of 360,000 active; AID 651999;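 active = pattern-corrected inhibition above about 35%, with an unprinted fluorescence ratio check between 0.5 and 1.5, limit read from the data, passing the limit was not always enough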;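 note: 0% = enzyme with substrate and 100% = substrate without enzyme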
#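 assay system = purified human Csn5 enzyme expressed in HEK293T cells | amount = 0.24 nM enzyme | buffer or medium = Tris/NaCl/DTT buffer, pH 7.5 | reagent = 10 nM SCFSkp2-Nedd8OG | compound = one concentration, 12.5 µM, 0.25% DMSO | times = 90 min reaction at room temperature | signal = FP | read-out basis = % inhibition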
# Rpn11 inh: inhibitors of human proteasome Rpn11 | O00487 | human 26S proteasome, Ub4-pepOG fluorescence polarization; 20S core pre-blocked with epoxomicin | inhibition, % at 20 µM | 0.59% of 360,000 active | AID 588493;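 active = inhibition at 20 µM, scaled to each plate's controls, above about 33%, limit read from the data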
# TPT1 inhibitor: blocks Candida albicans tRNA 2'-phosphotransferase; 0.81% of 300,000 active; inhibition, % at 5 µM; recombinant caTPT1, FP RNA substrate dephosphorylation;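 active = inhibition above the mean of all tested compounds plus 3 SD, set per screening campaign, cut at about 24% in these data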;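 note: plate controls were DMSO alone for no effect and ferristatin control at 100 nM for full effect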
# PP1 counter: PP1-alpha (human) inhibition in PP5 counter-screen | 0.9% of 320,000 active | purified PP1alpha, OMFP fluorescence | inhibition, % at 6.7 µM | P62136;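 active = inhibition above the mean inhibition of all tested compounds plus 3 SD, computed separately for each screening campaign, cut at about 15% in these data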
# HNF4A DNA FP: change in binding of human HNF4 alpha to DNA | P41235 | AID 1224865 | 0.3% of 360,000 active | activity change, % at 10 µM | HNF4a-FITC DNA binding, fluorescence polarization, 1 h; in the data active = activity change above about 30%, passing the limit was not always enough
# Target sequence (P41235 whole entry, looked up): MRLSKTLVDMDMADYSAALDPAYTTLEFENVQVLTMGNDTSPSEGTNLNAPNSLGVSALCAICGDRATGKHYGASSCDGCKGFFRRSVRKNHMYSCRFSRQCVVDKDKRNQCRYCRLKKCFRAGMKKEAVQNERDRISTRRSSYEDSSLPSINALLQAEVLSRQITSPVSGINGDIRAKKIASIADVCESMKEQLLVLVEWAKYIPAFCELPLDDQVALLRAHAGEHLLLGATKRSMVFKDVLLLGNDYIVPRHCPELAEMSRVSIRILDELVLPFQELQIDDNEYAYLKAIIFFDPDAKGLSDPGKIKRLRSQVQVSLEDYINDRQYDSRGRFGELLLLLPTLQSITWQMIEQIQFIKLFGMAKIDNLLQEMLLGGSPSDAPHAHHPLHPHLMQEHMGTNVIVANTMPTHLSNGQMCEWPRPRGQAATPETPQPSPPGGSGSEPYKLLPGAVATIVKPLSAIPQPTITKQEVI
# NadD block: NadD (S. aureus) enzyme inhibition; purified NadD enzyme, colorimetric absorbance read-out; inhibition, % at 20 µM; 0.78% of 360,000 active; in the data active = inhibition above about 26%
# PP1 confirm: confirmation of human PP1 phosphatase inhibitors; shares compounds with PP1 counter; purified PP1alpha, OMFP substrate fluorescence; inhibition, % at 6.7 µM; 52% of 1,900 active;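 active = mean PP1 inhibition above a set limit taken from the earlier primary screen, cut at about 15% in these data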
# PP5 counter: counter-screen for PP1 inhibitors: human PP5 phosphatase inhibition | shares compounds with PP1 counter | purified PP5c, OMFP fluorescence | inhibition, % at 6.7 µM | 4% of 1,900 active | AID 2360;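 active = mean PP5 inhibition over triplicate wells above about 9.5% taken from the earlier PP1 screen, limit read from the data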
# Starred values were filed as active, the others as inactive; / = no result shown. Shown are actives, neighbours in structure and some others; about 2.7% of the full set was active somewhere.
SMILES,CSN deneddyl inh,Rpn11 inh,TPT1 inhibitor,PP1 counter,HNF4A DNA FP,NadD block,PP1 confirm,PP5 counter
C#CCn1c(=NC(=O)c2ccc(S(=O)(=O)N3CCc4ccccc4C3)cc2)sc2cc(S(N)(=O)=O)ccc21,4,11,-3,26*,0,47*,28*,-4
CSCCC(NC(=O)c1ccc([N+](=O)[O-])cc1Cl)C(=O)OCC(=O)NC(=O)CN1CCCC1=O (centres undefined),2,0,-5,39*,0,-6,-1,-3
Cc1ccc(C(=O)CSC2=NC(N)=C(C#N)C3(CCCCC3)C2C(N)=O)cc1 (centres undefined),0,13,-2,-1,1,7,/,/
Cc1cc2occ(CC(=O)N(C)CC(=O)Nc3ccccc3C(F)(F)F)c2cc1C,-1,-4,/,-1,-1,4,/,/
CN1C(C)(C)CC(=NO)CC1(C)C,4,2,/,/,3,0,/,/
Cc1cccc(-n2c(C)cc(/C=C3\C(=N)N4N=C(CC(C)C)SC4=NC3=O)c2C)c1,-1,3,-1,-2,2,26,/,/
O=C(N[C@H](Cc1cc(=O)[nH]c2ccccc12)C(=O)O)c1ccc(Cl)cc1,-3,0,/,/,2,-4,/,/
O=C1NC(=O)/C(=C\c2ccc(OCc3cccc([N+](=O)[O-])c3)cc2)N1,4,-2,2,43*,2,-8,20*,0
CN1CCC(C(=O)C(=O)O)C1=O (centres undefined),0,-2,/,/,1,4,/,/
CCOc1cc(/C=N/N=C(N)N)ccc1OCc1ccc(Cl)cc1,4,-1,2,19*,5,8,11,0
Cc1ccc(OCC(=O)NCCCNC(=O)c2ccccn2)cc1C,-2,2,-1,-1,-1,-1,/,/
COC(=O)CCC(=O)OC1(C)C(=O)C2=CN(Cc3ccccc3)C(c3ccc(OC)cc3)=CC2=C(Br)C1=O (centres undefined),-1,1,1,21*,-1,11,9,28*
O=C(CSc1nnc(-c2ccncc2)o1)Oc1ccccc1,0,3,-3,2,2,-1,/,/
Cn1nc(C2CC2)cc1NC(=O)C1(C)CCN1C(=O)CC(c1ccccc1)c1ccccc1 (centres undefined),-2,4,/,/,2,2,/,/
O=C(Nc1ccccc1Oc1cccnc1)C1CCCN(Cc2ccc(F)cc2)C1 (centres undefined),0,4,-3,50*,-1,4,-2,-3
CC(=O)c1ccc(NC(=O)C2CCCNC2=O)cc1 (centres undefined),5,-10,-2,22*,-11,-1,-2,-4
O=S(=O)(c1ccc(NC(=S)N/N=C/c2ccc(N3CCOCC3)cc2)cc1)N1CCOCC1,-2,-4,-2,5,-2,1,/,/
O=C1N=C(N2CCN(c3cccc4ccccc34)CC2)S/C1=C/c1cccs1,-2,9,1,24*,-5,28*,19*,-3
CCOC(=O)C1=C(O)C(=O)N(c2ccc(S(N)(=O)=O)cc2)C1c1ccc(Br)cc1 (centres undefined),-2,2,1,21*,0,3,7,-7
CC1(C(=O)NCCc2ccccc2)Cc2c(-c3cccc(C(F)(F)F)c3)ccnc2O1 (centres undefined),0,-3,/,/,0,-6,/,/
COCCNC(=O)c1[nH]c(C(F)(F)F)nc1-c1ccccc1,7,3,/,/,2,-5,/,/
Cc1cc(NS(=O)(=O)c2cn(C)nc2C)no1,-4,3,2,-2,-3,-7,/,/
Cc1cc(N2C(=O)C(O)=C(C(=O)c3ccc(C)o3)C2c2cccc(Oc3ccccc3)c2)no1 (centres undefined),3,11,2,29*,-3,21,29*,0
CCOc1cc(/C=C2\SC(=S)N(NS(=O)(=O)c3ccccc3)C2=O)ccc1O,33,/,13,7,15,-1,/,/
Cc1ccc(C(=O)NCCCN2CCOCC2)cc1Cl,-2,4,0,18*,0,0,-5,-4
SMILES,CSN deneddyl inh,Rpn11 inh,TPT1 inhibitor,PP1 counter,HNF4A DNA FP,NadD block,PP1 confirm,PP5 counter
Oc1c(C(c2ccc(Cl)cc2)N2CCCC2)cc(Cl)c2cccnc12 (centres undefined),6,19,-2,25*,-4,12,22*,-2
COc1cc2c(cc1OC)CN(c1nc(CN3CCCCC3)nc3sc4c(c13)CCCC4)CC2,0,-2,12,18*,7,1,-2,-5
O=C(COc1ccc(Cl)cc1)N1CCN(c2ccc([N+](=O)[O-])c(N3CCOCC3)c2)CC1,2,3,-1,0,0,6,/,/
C=CCOC(=O)C1=C[C@H](c2csc3ccccc23)C[C@H](OCc2ccc(CO)cc2)O1,1,5,-1,22*,1,-4,4,-2
NC(=O)CC(NC(=O)c1ccc(Br)cc1)c1ccc(NCCc2ccc(F)cc2)c([N+](=O)[O-])c1 (centres undefined),5,24,8,25*,6,7,26*,-1
CON(C)C(=O)CC(CNC(=O)OC(C)(C)C)c1ccc(Cl)cc1 (centres undefined),1,-6,/,/,-3,-7,/,/
CCOc1cccc(-c2nn(-c3ccccc3)cc2/C=C(/C#N)C(=O)NCCCn2ccnc2)c1,-6,0,2,26*,3,21,17*,4
COc1cccc(CNC(=O)c2ccccc2SCC(=O)N2CCCC2)c1,-2,2,1,26*,4,-2,-5,-6
Cn1cc(/C=C2\SC(=O)NC2=S)c2ccccc21,-75,-44,-3,1,-39,11,/,/
Fc1ccc(-[n+]2nc(Nc3ccccc3)sc2-c2c3ccccc3cc3ccccc23)cc1,-2,5,-4,22*,0,16,5,1
O=C(Nc1cccc(-c2cn3ccccc3n2)c1)c1cc2ccccc2oc1=O,116,12,-3,24*,90,6,28*,-4
COc1ccc(NC(=O)CSc2ncnc3sc(C)cc23)cc1,-3,0,1,1,-1,-1,/,/
CCCn1c(=O)c(C(=O)NNC(=O)c2cccc([N+](=O)[O-])c2)c(O)c2ccccc21,3,11,-2,20*,3,0,19*,-1
Cc1ccc(C(=O)c2oc3nc(C)cc(C)c3c2N)cc1,2,0,-4,21*,0,4,-4,-7
CCOc1ccc(NC(=O)c2ccc(CNc3c(NC4CCCCC4)c(=O)c3=O)cc2)cc1,2,10,2,-1,0,24,/,/
C=CCN1/C(=C(\C#N)C2=NS(=O)(=O)c3ccccc32)N(C)c2ccccc21,0,-7,-4,-3,-2,-8,/,/
CN=C1SC(CC(=O)Nc2c(C)cccc2C)C(=O)N1/N=C/c1cccs1 (centres undefined),-4,6,1,-3,-1,-2,/,/
